UHRF1 binding = UHRF1 methyl-DNA binding inhibition; 370,000 compounds, 0.75% hits; inhibition, % at 4.4 µM; AID 687016; UHRF1 binding to methylated oligo, TR-FRET; Q96T88; in the data active = inhibition above about 21%;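 note: UHRF1 SRA domain binding a hemimethylated CpG hairpin DNA probe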
PRMT1 FP inh = inhibitors of human PRMT1; Q99873; recombinant PRMT1, activity-based probe fluorescence polarization; inhibition, % at 2.79 µM; 370,000 compounds, 1.3% hits; AID 652257;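 active = inhibition above about 21% made by adding two undisclosed values, limit read from the data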
ABHD5-PLIN5 inh = ABHD5-PLIN5 protein interaction inhibition; Q00G26+Q8WTS1; Split G. princeps luciferase complementation, luminescence, 4 h; inhibition, % at 4 µM; 360,000 compounds, 0.78% hits;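 active = inhibition above the mean inhibition across every tested compound plus 3 SD, cut at about 22% in these data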
MBD2 inh = inhibitors of human MBD2 binding to methylated oligonucleotide | 370,000 compounds, 0.31% hits | Q9UBB5 | AID 686964 | inhibition, % at 4.4 µM | TR-FRET; in the data active = inhibition above about 13%
Target sequence (Q9UBB5 whole entry, looked up): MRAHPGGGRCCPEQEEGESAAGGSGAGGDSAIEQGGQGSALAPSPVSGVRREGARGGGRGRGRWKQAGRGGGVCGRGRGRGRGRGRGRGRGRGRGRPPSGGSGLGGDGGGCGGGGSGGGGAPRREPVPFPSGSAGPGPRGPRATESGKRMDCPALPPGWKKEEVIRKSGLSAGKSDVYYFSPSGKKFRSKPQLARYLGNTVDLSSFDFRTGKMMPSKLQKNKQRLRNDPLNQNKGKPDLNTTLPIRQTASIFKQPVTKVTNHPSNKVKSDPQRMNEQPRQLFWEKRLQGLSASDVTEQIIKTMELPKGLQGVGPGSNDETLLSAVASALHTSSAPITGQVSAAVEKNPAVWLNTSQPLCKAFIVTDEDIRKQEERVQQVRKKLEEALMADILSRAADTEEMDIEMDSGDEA
LEDGF integ inh = blocks HIV-1 LEDGF/p75-dependent DNA integration. 370,000 compounds, 0.64% hits. TR-FRET IN-LEDGF/p75 DNA integration, Eu/Cy5. inhibition, % at 3.7 µM. AID 743269;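 active = inhibition above the screen-wide mean plus 3 SD, cut at about 13% in these data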;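 note: signal is the Cy5 over europium emission ratio at 671 and 618 nm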
RBBP9 inh = blocks human serine hydrolase RBBP9; O75884; recombinant RBBP9, FP-Rh probe fluorescence polarization; inhibition, % at 7.94 µM; 220,000 compounds, 0.2% hits; AID 1515;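 active = inhibition above the campaign mean of all tested compounds plus 3 SD, cut at about 14% in these data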
Target sequence (O75884 whole entry, looked up): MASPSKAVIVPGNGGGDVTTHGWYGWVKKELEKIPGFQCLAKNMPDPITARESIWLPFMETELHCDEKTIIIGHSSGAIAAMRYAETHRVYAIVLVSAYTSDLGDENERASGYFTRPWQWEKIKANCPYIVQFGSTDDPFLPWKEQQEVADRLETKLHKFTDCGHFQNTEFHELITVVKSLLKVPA
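Assay system: recombinant human RBBP9; Reagent: Serine-hydrolase probe FP-Rh, 375 nM pre-mixing; Doses: 7.94 µM single dose, 0.794% DMSO; Incubation: 30 min then 45 min, 25 °C; Detection: fluorescence polarization (mP), excitation 525 nm, emission 598 nm; Evaluation: percent inhibition from mP, scaled between DMSO and no-protein wells.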
RBBP9 confirm = human RBBP9 inhibition, confirmation | shares compounds with RBBP9 inh | recombinant RBBP9, FP-Rh probe fluorescence polarization | inhibition, % at 7.94 µM | 410 compounds, 36% hits | AID 1537;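 active = inhibition above the hit cutoff derived for the primary screen, cut at about 15% in these data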
Hits are given with their value. The list is not random: actives were taken first. Their share in the collection is about 3.1%.

For Nc1c2c(nc3sc4c(c13)CCCC4)CCCC2 the results were UHRF1 binding 28.8, PRMT1 FP inh inactive, ABHD5-PLIN5 inh inactive, MBD2 inh inactive, LEDGF integ inh inactive and RBBP9 inh inactive.
CCN1C(=O)/C(=C/c2ccc3c(c2)CCN3CCCCl)C(=O)NC1=S was read as UHRF1 binding inactive, PRMT1 FP inh inactive, ABHD5-PLIN5 inh inactive, MBD2 inh inactive, LEDGF integ inh inactive and RBBP9 inh inactive.
Screening CN1/C(=C\C=C\C2=[N+](C)c3ccc4ccccc4c3C2(C)C)C(C)(C)c2ccccc21 returned RBBP9 inh 131.6.
Screening Cc1ccc(C[n+]2c(-c3ccc(C)cc3)cc(-c3ccc(C)cc3)cc2-c2ccc(C)cc2)cc1 returned ABHD5-PLIN5 inh 38.0.
COc1cc(C2c3cc4c(cc3CC3COC(=O)C32)OCO4)cc(OC)c1OC (centres undefined) was read as UHRF1 binding inactive, PRMT1 FP inh 22.0, ABHD5-PLIN5 inh inactive, MBD2 inh inactive and LEDGF integ inh inactive.
`CC(=O)C1=C(C)OC2=C(C(=O)CCC2)[C@@]12C(=O)N(C)c1ccccc12` gave UHRF1 binding inactive, PRMT1 FP inh inactive, MBD2 inh inactive and LEDGF integ inh inactive.
COC(=O)C1C=C2c3cccc4[nH]cc(c34)CC2N(C)C1 (centres undefined) was read as RBBP9 inh 21.3.
`CN1CCCC1C(O)(c1ccccc1)c1ccccc1` (centres undefined) gave UHRF1 binding inactive, PRMT1 FP inh inactive, ABHD5-PLIN5 inh inactive, MBD2 inh inactive, LEDGF integ inh inactive and RBBP9 inh inactive.
For Cc1ccc(N2C(=O)CC(=O)NC2=O)c(C)c1 the results were UHRF1 binding inactive, PRMT1 FP inh inactive, ABHD5-PLIN5 inh inactive, MBD2 inh inactive and LEDGF integ inh inactive.
`Cc1ccc(-c2cc(-c3ccc(C)cc3)[n+](-c3ccc(C(=O)O)cc3)c(-c3ccc(C)cc3)c2)cc1` gave UHRF1 binding inactive, PRMT1 FP inh inactive, ABHD5-PLIN5 inh inactive, MBD2 inh inactive and LEDGF integ inh inactive.
COc1cc(/C=N/n2cnnc2)ccc1OC(=O)N(C)C was read as UHRF1 binding inactive, PRMT1 FP inh inactive, ABHD5-PLIN5 inh inactive, MBD2 inh inactive, LEDGF integ inh inactive and RBBP9 inh inactive.
`CN1C(=O)C(=Cc2cn(CC(=O)N3CCCCC3)c3ccccc23)C(=O)N(C)C1=O` gave ABHD5-PLIN5 inh inactive.
CN1CCN2c3ccc(N)cc3CC3(C(=O)NC(=O)NC3=O)C2C1 (centres undefined) was read as UHRF1 binding inactive, PRMT1 FP inh inactive, ABHD5-PLIN5 inh inactive, MBD2 inh inactive, LEDGF integ inh inactive, RBBP9 inh 20.5 and RBBP9 confirm 64.9.
Screening CCn1nc(-c2ccccc2)nc2c(=O)n(C)c(=O)nc1-2 returned ABHD5-PLIN5 inh inactive and RBBP9 inh inactive.
Screening CCOC(=O)[C@]12Cc3cc(OC)ccc3[C@H]1N(CC(=O)OC)C(=O)c1ccccc12 returned UHRF1 binding 23.6, PRMT1 FP inh inactive, ABHD5-PLIN5 inh inactive, MBD2 inh inactive and LEDGF integ inh inactive.
`Cc1nc2c(=O)n(C)c(=O)nc-2n(C)n1` gave UHRF1 binding inactive, PRMT1 FP inh inactive, ABHD5-PLIN5 inh inactive, MBD2 inh 16.1, LEDGF integ inh inactive and RBBP9 inh inactive.
Screening Cc1cccc(N2C(=O)NC(=O)/C(=C\c3cccn3-c3ccc(Cl)cc3)C2=O)c1 returned UHRF1 binding inactive, PRMT1 FP inh inactive, ABHD5-PLIN5 inh 29.9, MBD2 inh inactive, LEDGF integ inh inactive and RBBP9 inh inactive.
For CN1/C(=C\C=Nc2ccccc2)C(C)(C)c2ccccc21 the results were UHRF1 binding inactive, PRMT1 FP inh inactive, ABHD5-PLIN5 inh inactive, MBD2 inh inactive, LEDGF integ inh inactive and RBBP9 inh inactive.
For O=C(CNCc1c(F)cccc1F)N1CCC2(CC1)OCCO2 the results were UHRF1 binding inactive, PRMT1 FP inh inactive, MBD2 inh inactive and LEDGF integ inh inactive.
For Cc1cc([N+](=O)[O-])c(Cl)cc1NC(=O)C(C)C the results were UHRF1 binding inactive, PRMT1 FP inh inactive, ABHD5-PLIN5 inh inactive, MBD2 inh inactive, LEDGF integ inh inactive and RBBP9 inh inactive.
For CN1C2CCC1C(C(=O)Oc1ccccc1)C(c1ccc(Cl)cc1)C2 (centres undefined) the results were UHRF1 binding inactive, PRMT1 FP inh inactive, MBD2 inh inactive and LEDGF integ inh inactive.
COP(=O)(OC)C(C)NC(=O)OCc1ccccc1 (centres undefined) was read as UHRF1 binding inactive, PRMT1 FP inh inactive, MBD2 inh inactive and LEDGF integ inh inactive.
CN1CCCC2c3ccccc3CCC21 (centres undefined) was read as UHRF1 binding 21.6, PRMT1 FP inh inactive, ABHD5-PLIN5 inh inactive, MBD2 inh inactive and LEDGF integ inh inactive.
Screening O=[N+]([O-])c1cc(O)c(O)c([N+](=O)[O-])c1 returned UHRF1 binding inactive, PRMT1 FP inh 32.2, ABHD5-PLIN5 inh inactive, MBD2 inh inactive and LEDGF integ inh inactive.
CC(NC(=O)OC1CC2CCC1(C)C2(C)C)P(=O)(Oc1ccccc1)Oc1ccccc1 (centres undefined) was read as UHRF1 binding inactive, PRMT1 FP inh inactive, MBD2 inh inactive and LEDGF integ inh inactive.
For CC(C)(C)c1ccc(O)c(N=Cc2c(O)ccc3ccccc23)c1 the results were UHRF1 binding inactive, PRMT1 FP inh 31.3, ABHD5-PLIN5 inh inactive, MBD2 inh inactive and LEDGF integ inh inactive.
For COc1cccc(C(=O)C2CN(C)CC2c2ccc(Cl)cc2)c1 (centres undefined) the results were UHRF1 binding 69.7, PRMT1 FP inh inactive, ABHD5-PLIN5 inh inactive, MBD2 inh inactive, LEDGF integ inh inactive and RBBP9 inh inactive.
Screening CCC(=O)OC1CCC2C3CCC4CC(=O)C=CC4(C)C3CCC12C (centres undefined) returned UHRF1 binding inactive, PRMT1 FP inh inactive, ABHD5-PLIN5 inh inactive, MBD2 inh inactive and LEDGF integ inh inactive.
`Cc1ccc(N2C(=O)NC(=O)/C(=C/c3ccc(-c4ccc(C(=O)O)c(Cl)c4)o3)C2=O)cc1` gave UHRF1 binding inactive, PRMT1 FP inh inactive, ABHD5-PLIN5 inh 22.5, MBD2 inh inactive, LEDGF integ inh inactive and RBBP9 inh inactive.
Screening Cc1cccc(N2C(=O)NC(=O)/C(=C/c3ccc([N+](=O)[O-])o3)C2=O)c1 returned RBBP9 inh inactive.
